Measured values from paper PMC2992178 (Diabetes Care, 2010).
Read-outs that look alike come from different tables or passages of the source.

How the values were obtained:
[1] = type: in vivo, human; details: for AUC0-∞/D, AUC0-∞ to dose ratio / Cmax/D, Cmax to dose ratio / Cl, clearance / Mean resistance time / Vz, volume of distribution / Cmax, maximum plasma concentration / Tmax, time to maximal concentration / t½, half-life: obese type 2 diabetes (n=7), mean ± SD; for Cl, clearance / Mean resistance time / Vz, volume of distribution / t½, half-life: noncompartmental; for Cmax, maximum plasma concentration / Tmax, time to maximal concentration: plasma RIA; for t½, half-life: plasma
[2] = system: obese subjects with type 2 diabetes; assay: Euglycemic clamp; type: in vivo, human; details: obese type 2 diabetes
[3] = system: healthy subjects; assay: Euglycemic clamp; type: in vivo, human; details: 10 units s.c.
Procedure, shortened: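 Healthy volunteers fasted overnight from 8:00 p.m., then received a single 10-unit lispro dose by pen with an 8-mm needle. It went into abdominal subcutaneous fat 8 cm above the umbilicus and 10 cm from the midline. Plasma glucose was read every 5 min and clamped at 5–6 mmol/l with IV 20% dextrose for 8 h. GIRmax, tGIRmax and GItot came from GIR–time data; GIR was also plotted against plasma lispro concentration.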

[4] = Plasma lispro pharmacokinetics after subcutaneous injection, healthy subjects; type: in vivo, human; details: healthy subjects (n=6), 10 units s.c., mean ± SD
Procedure, shortened: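 Venous blood was drawn every 10 min for 3 h, then every 20 min, after a 10-unit subcutaneous abdominal lispro dose under a euglycemic clamp. Type 2 diabetic subjects had first received an overnight IV insulin infusion. Samples went into citrate tubes with protease inhibitors, were spun at 4°C, snap-frozen and stored at −80°C. Lispro was measured by specific radioimmunoassay in duplicate. Noncompartmental analysis gave Cmax, AUC0-∞, Cl and dose ratios; non-normal data were log-transformed.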

## lispro
[1]; 10 units s.c., P < 0.001
  Cmax/D lower in subjects with type 2 diabetes than in healthy subjects: 41%
[1]; 10 units s.c.
  AUC0-∞/D, AUC0-∞ to dose ratio: 1.056 ± 0.264 min/L
  Cmax/D, Cmax to dose ratio: 0.0054 ± 0.0005 L
  Cl, clearance: 0.99 ± 0.22 L/min
  Mean resistance time: 180 ± 65 min
  Vz, volume of distribution: 118 ± 34 L
  Cmax, maximum plasma concentration: 310 ± 28 pmol/L
  Tmax, time to maximal concentration: 0.928 ± 0.233 h
  t½, half-life: 1.67 ± 0.567 h
[1]; 30 units s.c.
  AUC0-∞/D, AUC0-∞ to dose ratio: 1.140 ± 0.188 min/L
  Cmax/D, Cmax to dose ratio: 0.0047 ± 0.0012 L
  Cl, clearance: 0.90 ± 0.14 L/min
  Mean resistance time: 196 ± 30 min
  Vz, volume of distribution: 104 ± 53 L
  Cmax, maximum plasma concentration: 808 ± 218 ^‖ pmol/l
  Tmax, time to maximal concentration: 1.48 ± 0.365 h
  t½, half-life: 1.62 ± 0.633 h
[1]; 50 units s.c.
  AUC0-∞/D, AUC0-∞ to dose ratio: 1.296 ± 0.208 min/L
  Cmax/D, Cmax to dose ratio: 0.0046 ± 0.0012 L
  Cl, clearance: 0.79 ± 0.13 L/min
  Mean resistance time: 236 ± 49 min
  Vz, volume of distribution: 107 ± 46 L
  Cmax, maximum plasma concentration: 1,313 ± 346 ^‖ ^# pmol/l
  t½, half-life: 2.27 ± 1.2 h
[1]; obese type 2 diabetes, 50 units versus 10 units, P < 0.001
  delay of Tmax: 1.23 h
[2]; 10 units s.c., P < 0.0001
  GIRmax as % of the value measured in healthy subjects: 7%
  GItot as % of the value measured in healthy subjects: 4%
  prolongation of tGIRmax versus healthy subjects: 1 h
[2]; 10 units s.c., P < 0.0007 versus healthy
  average difference between Tmax and tGIRmax: 1.23 h
[2]; 30 units s.c.
  average difference between Tmax and tGIRmax: 1.43 h
[2]; 50 units s.c.
  average difference between Tmax and tGIRmax: 1.92 h
[3]
  average difference between Tmax and tGIRmax: 0.317 h
[3]; at insulin concentrations nearing 40 pmol/l
  initial GIR response: 2.22 mg/kg/min
[4]
  AUC0-∞/D, AUC0-∞ to dose ratio: 1.190 ± 0.302 min/L
  Cmax/D, Cmax to dose ratio: 0.0091 ± 0.0007 L
[4]; noncompartmental
  Cl, clearance: 0.88 ± 0.21 L/min
  Mean resistance time: 119 ± 21 min
  Vz, volume of distribution: 67 ± 16 L
[4]; plasma RIA
  Cmax, maximum plasma concentration: 0.523 ± 0.042 nM
  Tmax, time to maximal concentration: 0.805 ± 0.0683 h
[4]; plasma RIA, noncompartmental
  AUC0-∞, area under the lispro plasma concentration curve: 68,462 ± 17,346 pmol/min/l
[4]; plasma, noncompartmental
  t½, half-life: 1.12 ± 0.25 h
